F508del corr = CFTR F508del correction in bronchial cells | CFBE cells, YFP halide quenching; stimulated with forskolin plus potentiator P3; % fluorescence drop versus neutral controls | activity (quench increase), % at 7.58 µM | 350,000 compounds, 0.36% hits | AID 720511;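 active = mean added fluorescence quench of at least 8% versus neutral control, with both replicates also reaching 8%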;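 also: cells transiently co-express mutant CFTR-F508del with the halide-sensitive YFP; corrector assay measuring rescue of mutant channel to the surface after 24 h compound exposure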
S100A4 MyoIIA = S100A4-myosin IIA interaction inhibition | S100A4/TAMRA-MyoIIA peptide fluorescence polarization | inhibition, % at 10.7 µM | 360,000 compounds, 0.14% hits | AID 652163;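 active = mean inhibition of at least 70% across replicates, with every replicate also reaching that level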
Target sequence (P26447 whole entry, looked up): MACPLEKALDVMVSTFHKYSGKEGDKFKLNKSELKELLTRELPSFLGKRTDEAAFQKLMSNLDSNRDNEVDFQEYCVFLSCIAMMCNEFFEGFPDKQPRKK
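assay system = human S100A4 monomer with TAMRA-labelled myosin IIA peptide | also added = labelled myosin peptide probe, 5 nM | incubation = 5 min between mix addition and reading | control set = DMSO and TFP controls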
ERAP1 HTS inh = blocks human ERAP1 aminopeptidase activity; Q9NZ08; recombinant ERAP1, Leu-AMC fluorescence, 60 min; inhibition, % at 10.7 µM; 340,000 compounds, 0.15% hits;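 active = mean replicate inhibition of at least 30%, or all replicates individually reaching that 30% level; inactive = mean below 30% and not every replicate reaching it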;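 also: 0% = neutral control wells and 100% = L-leucinethiol positive control wells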
rRNA inh HTS = inhibitors of bacterial rRNA selective over humanized ribosomes; E. coli WT GFP vs humanized-ribosome RFP mutants, fluorescence, 24 h; active compounds read low; DMSO median 0, no signal -100; GFP signal change (wild-type ribosome), % (concentration not given with the values); 350,000 compounds, 1.6% hits; AID 720706;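 active = significant combined selectivity score with lowered wild-type GFP, culture density cut under 30%, mutant RFP and density less affected; inactive = any of these conditions unmet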
SIRT5 block = blocks human SIRT5 desuccinylation of peptide. Q9NXA8. Purified SirT5, succinyl-peptide AMC, trypsin-coupled fluorescence. inhibition, % at 15 µM. 330,000 compounds, 1.1% hits; in the data active = inhibition above about 15%
Target sequence (Q9NXA8 whole entry, looked up): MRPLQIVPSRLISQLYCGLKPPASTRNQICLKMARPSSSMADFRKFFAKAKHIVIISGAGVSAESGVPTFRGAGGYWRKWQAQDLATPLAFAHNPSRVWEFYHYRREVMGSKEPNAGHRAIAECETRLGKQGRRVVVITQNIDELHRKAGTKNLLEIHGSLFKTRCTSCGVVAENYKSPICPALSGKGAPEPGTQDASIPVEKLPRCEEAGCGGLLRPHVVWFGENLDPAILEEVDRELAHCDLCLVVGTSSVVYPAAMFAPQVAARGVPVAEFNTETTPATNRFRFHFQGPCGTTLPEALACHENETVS
An asterisk follows results filed as active; x = no result shown. An excerpt weighted towards active compounds, which were near 3.1% of everything screened.

SMILES	F508del corr	S100A4 MyoIIA	ERAP1 HTS inh	rRNA inh HTS	SIRT5 block
COc1ccc(S(=O)(=O)N(C)C[C@@H]2Oc3c(NC(=O)Nc4ccc(C(F)(F)F)cc4)cccc3C(=O)N([C@H](C)CO)C[C@@H]2C)cc1	2	-16	-1	-1	10
C[C@H](CO)N1C[C@H](C)[C@H](CN(C)C(=O)Nc2ccc(C(F)(F)F)cc2)OCCCC[C@H](C)Oc2ccc(NC(=O)Nc3ccc4c(c3)OCO4)cc2C1=O	4	-17	2	-1	15*
CCN(C(=O)COC(=O)c1cnc(C)cn1)C1CCS(=O)(=O)C1 (stereo unspecified)	2	-3	69*	5	-4
CCOC(=O)c1sc(NC(=O)C2CCCCC2)nc1C	1	1	-1	-30*	-1
CN(C)/N=C/c1ccc(N2CCOCC2)cc1	0	10	6	-17*	-3
Cc1nc(NC(=S)Nc2ccccc2)sc1C	3	1	0	-27*	-3
C/C=C/c1ccc2c(c1)O[C@H](CN(C)CC1CCCC1)[C@@H](C)CN([C@H](C)CO)S2(=O)=O	-5	-9	-7	-13	15*
COc1ccc(NC(=O)Nc2ccc3c(c2)C(=O)N([C@H](C)CO)C[C@H](C)[C@@H](CN(C)S(=O)(=O)c2c(C)noc2C)O3)cc1	x	x	x	-1	x
CC(C)[C@@H](C(=O)N[C@@H](CCc1ccc(O)cc1)C(=O)O)N(C)C(=O)[C@H](CO)NC(=O)[C@@H](O)[C@H](N)CCCCCCCCl	0	-4	62*	x	-1
O=C(Nc1ccc(F)cc1)N1CCCCN2[C@@H](CO)[C@H](c3ccc(-c4ccccc4F)cc3)[C@@H]2C1	-1	10	2	x	2
O=C(NC1CCCCC1)c1ccc(S(=O)(=O)c2ccccc2)cc1	-4	-3	-5	-6	40*
C[C@H](CO)N1C[C@H](C)[C@H](CN(C)C(=O)Nc2cccc3ccccc23)Oc2c(NC(=O)c3cnccn3)cccc2C1=O	-2	2	4	-3	-1
CCCNC(=O)N1[C@@H](CO)[C@H](c2ccccc2)C12CN(C(=O)CC1CC1)C2	2	-42	-2	2	38*
Nc1ccccc1-c1nnn(CC(=O)Nc2ccc3c(c2)OCCO3)n1	-3	0	0	-25*	-1
COc1ccc(-c2cc(C(=O)NCCCN3CCCC3=O)c3ccccc3n2)cc1	0	-4	3	-2	-9
COc1ccc(OCCN2CCC(C(=O)NC(c3ccc(OC)cc3)c3ccccn3)CC2)cc1 (stereo unspecified)	0	4	-4	3	x
CCN(CC)S(=O)(=O)c1ccc2c(c1)[nH]c(=S)n2CC	-2	4	2	-3	2
COc1ccc(-n2sc3ccccc3c2=O)cc1	-6	-9	75*	-1	-8
COCCN=C1N[C@@H](c2ccc(Br)cc2)C(C(=O)OC)=C(C)N1Cc1ccccc1	-3	-1	91*	-6	-1
CN(C)CCCNC(=O)C[C@H]1CC[C@H]2[C@@H](COC[C@@H](O)CN2CC2CCCCC2)O1	-1	4	1	-4	-1
Cc1cc2ccccc2nc1-c1ccccc1F	1	4	1	-16*	-1
Cc1c(C(=O)NCc2ccccn2)sc2nc(-c3ccccc3)cn12	3	-2	5	-13	-3
CO[C@@H]1CC[C@H]2CCN(C)C(=O)[C@@H](C)[C@H](OC)CN(C)C(=O)c3cc(C#N)ccc3OC[C@@H]1O2	1	10	1	2	4
Fc1cc(Br)ccc1NC(=S)NCCc1ccccc1	2	3	-2	-50*	4
Cc1c(-n2c(SCC(=O)NC(C)C(C)C)nc3ccccc3c2=O)c(=O)n(-c2ccccc2)n1C (stereo unspecified)	-1	0	-1	4	-1
SMILES	F508del corr	S100A4 MyoIIA	ERAP1 HTS inh	rRNA inh HTS	SIRT5 block
COc1ccc(-c2ccc3c(c2)O[C@@H](CN(C)CC2CC2)[C@@H](C)CN([C@H](C)CO)S3(=O)=O)cc1	-3	x	x	0	x
Cc1cccc(C(=O)OCC(=O)NC(=O)c2ccccc2)c1O	0	3	-3	-8	16*
COc1ccc2c3c(n(C)c2c1)[C@@H](CO)N(Cc1ccccc1)CC31CN(C)C1	2	3	1	2	-4
COCC(=O)N[C@@H]1CC[C@H](CC(=O)NCc2ccccc2OC)O[C@@H]1CO	-1	1	4	-1	16*
COc1cccc(C(=O)Nc2ccc3c(c2)OC[C@H](C)N(CC2CC2)C[C@@H](C)[C@@H](OC)CN(C)C3=O)c1	0	8	3	2	-3
O=C(NC1CCCC1)N1CCCCN2[C@H](CO)[C@@H](c3ccc(/C=C/c4ccccc4)cc3)[C@@H]2C1	0	68	1	-55	1
Oc1ccc(/C=N/Nc2ccnc3cc(Cl)ccc23)c(O)c1	-8	2	0	-33*	-2
CCCC#Cc1ccc2c(c1)O[C@@H](CN(C)C(=O)c1cnccn1)[C@@H](C)CN([C@@H](C)CO)S2(=O)=O	1	-1	1	4	28*
Cc1ccccc1-n1ncc2c(SCC(=O)N3c4ccccc4CC3C)ncnc21 (stereo unspecified)	-3	14	-1	-26*	2
COc1ccc(OCC(=O)N2CCN(S(=O)(=O)c3ccc(Cl)s3)CC2)cc1	1	144*	0	x	6
CCCc1cn(CC[C@H]2CC[C@H](NC(=O)C3CCCC3)[C@@H](CO)O2)nn1	-3	1	2	3	0
C=CCNC(=O)COC(=O)/C=C/c1cccs1	x	3	-5	21	4
COC(=O)c1ccc(C2C(C#N)=C(N)Oc3cc(N)ccc32)cc1 (stereo unspecified)	1	-3	0	-12	2
O=C(/C=C/c1ccco1)NC(=S)NNC(=O)c1ccco1	-1	2	5	-26*	-1
O=C(C[C@H]1CC[C@H]2[C@@H](COC[C@@H](O)CN2Cc2cc(F)ccc2F)O1)N[C@@H]1CCN(Cc2ccccc2)C1	-2	4	-3	2	2
CO[C@H]1CN(C)C(=O)c2cc(NS(=O)(=O)c3ccccc3Cl)ccc2OC[C@@H](C)NC[C@H]1C	-5	0	-1	2	-2
O=C(C[C@@H]1CC[C@@H]2[C@H](COC[C@@H](O)CN2CCC(F)(F)F)O1)NCC1CCCCC1	1	x	x	-1	x
C[C@@H]1CN([C@@H](C)CO)C(=O)c2cc(C#CC3(O)CCCC3)cnc2O[C@@H]1CN(C)Cc1ccccn1	1	-1	-1	-4	-2
